≈ marks a conversion by molar mass, not a printed value.
Columns and labels:
Streptococcus pneumoniae [1] = experiment: Antimicrobial activity against multiple drug-resistant Streptococcus pneumoniae ATCC 700677 by broth microdilution method; assay type: functional
In short: (§1)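 MICs determined by broth microdilution following CLSI guidelines. Inocula came from overnight Mueller-Hinton broth (ATCC 49951, NB01021) or overnight Trypticase soy agar culture (ATCC 6301). ATCC 6303 and ATCC 700677 came from a 5-h log culture in Todd-Hewitt broth–30% horse serum.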

Streptococcus pneumoniae [2] = experiment: Antimicrobial activity against Streptococcus pneumoniae ATCC 6303 by broth microdilution method; assay type: functional; in short: as §1
Staphylococcus aureus [3] = experiment: Antimicrobial activity against methicillin-susceptible Staphylococcus aureus ATCC 49951 by broth microdilution method; assay type: functional; in short: as §1
Staphylococcus aureus [4] = experiment: Antimicrobial activity against methicillin-susceptible Staphylococcus aureus ATCC 13709 by broth microdilution method; assay type: functional
In short: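 MIC by broth microdilution following CLSI guidelines.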

Streptococcus pneumoniae [5] = experiment: Antimicrobial activity against Streptococcus pneumoniae ATCC 6301 by broth microdilution method; assay type: functional; in short: as §1
Staphylococcus aureus [6] = experiment: Antimicrobial activity against methicillin-resistant Staphylococcus aureus NB01021 infected in po dosed BALB/c mouse administered 0, 4, 23 hrs post infection; assay type: functional
In short: (§2)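 Female BALB/c mice (19–23 g) infected intraperitoneally with MRSA NB01021 in 5% hog gastric mucin, 2.1 × 10^7 to 2.8 × 10^7 CFU/mouse (0.3 ml), 10–100× minimal lethal dose. Three dose levels, groups of 5–6; vehicle controls. Treatment 0, 4 and 23 h post-infection. Observed 8 days; ED50 with 95% CI by probit analysis of day-8 survival.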

Staphylococcus aureus [7] = experiment: Antimicrobial activity against methicillin-resistant Staphylococcus aureus NB01021 by broth microdilution method; assay type: functional; in short: as §1
Staphylococcus aureus [8] = experiment: Antimicrobial activity against methicillin-resistant Staphylococcus aureus NB01021 infected in sc dosed BALB/c mouse administered 0, 4, 23 hrs post infection; assay type: functional; in short: as §2
Staphylococcus aureus [9] = experiment: Antimicrobial activity against methicillin susceptible Staphylococcus aureus ATCC 13709 infected in sc dosed NMRI mouse treated 1 and 5 hrs post infection; assay type: functional; settings: ATCC 13709, sc
In short: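 Systemic infection: ATCC 13709 grown overnight in tryptic soy broth and suspended in 0.86% NaCl. Given intraperitoneally at 7.3 × 10^7 to 2 × 10^8 CFU/mouse, 10–100× the minimal lethal dose, 0.3 ml/mouse. Groups of 5–6 mice, typically three dose levels; controls got vehicle. Dosed 1 and 5 h post-infection. Survival followed 8 days; ED50 (protection of 50%) with 95% CI by probit analysis of day-8 survival.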

Staphylococcus aureus [10] = experiment: Antimicrobial activity against methicillin susceptible Staphylococcus aureus ATCC 49951 infected in sc dosed NMRI mouse treated 1 and 5 hrs post infection; assay type: functional; settings: ATCC 49951, sc
In short: (§3)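 Intraperitoneal infection (0.3 ml/mouse, 10 to 100 times minimal lethal dose) with inoculum in 0.86% NaCl; ATCC 49951 grown overnight in Mueller-Hinton broth (1.7 × 10^7 to 2.2 × 10^7 CFU/mouse), ATCC 13709 in tryptic soy broth (7.3 × 10^7 to 2 × 10^8 CFU/mouse). Groups of 5 to 6 mice, typically three doses, treated 1 and 5 h postinfection; vehicle controls. ED50 by probit analysis of day-8 survival.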

Staphylococcus aureus [11] = experiment: Antimicrobial activity against methicillin susceptible Staphylococcus aureus ATCC 13709 infected in po dosed NMRI mouse treated 1 and 5 hrs post infection; assay type: functional; settings: ATCC 13709, po; in short: as §3
Streptococcus pneumoniae [12] = experiment: Antimicrobial activity against multiple drug resistant Streptococcus pneumoniae ATCC 700677 infected in po dosed BALB/c mouse administered twice daily for 3 days; assay type: functional; settings: ATCC 700677, po, 72 h
In short: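 Female BALB/c mice (19–23 g) infected intraperitoneally with ATCC 700677 from a 5-h Todd-Hewitt–30% horse serum log culture, suspended in 5% hog mucin, 1.5 × 10^7 to 2 × 10^7 CFU/mouse. Groups of 5–6, typically three dose levels; vehicle controls. Dosed 1, 5, 17, 27, 42, 51 h post-infection. ED50 from day-8 survival by probit analysis, with 95% CI.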

Streptococcus pneumoniae [13] = experiment: Antimicrobial activity against Streptococcus pneumoniae ATCC 6301 infected in po dosed NMRI mouse administered thrice daily for 4 days; settings: ATCC 6301, po, 96 h
Staphylococcus aureus [14] = experiment: Antimicrobial activity against methicillin susceptible Staphylococcus aureus ATCC 49951 infected in po dosed NMRI mouse treated 1 and 5 hrs post infection; assay type: functional; settings: ATCC 49951, po; in short: as §3
Streptococcus pneumoniae [15] = experiment: Antimicrobial activity against Streptococcus pneumoniae ATCC 6303 infected in po dosed BALB/c mouse pneumonia model assessed as complete eradication of bacteria administered twice daily 3 days starting 16 hrs post infection; assay type: functional; settings: Streptococcus pneumoniae, ATCC 6303, po
In short: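 Anesthetized (ketamine/xylazine) female BALB/c mice (19 to 22 g) inoculated intranasally with 50 µl log-phase culture (1.4 × 10^5 CFU/mouse). Oral treatment, six mice per group, at 16, 27, 40, 51, 64 and 75 h postinfection; vehicle controls. Lungs harvested one day after last dose, homogenized, plated; log10 CFU/lung. Deaths assigned 9 log10 CFU/lung; Kruskal-Wallis with Dunn's test versus control.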

Row | Structure (SMILES) | MIC (Streptococcus pneumoniae [1]) [µg/mL] | MIC (Streptococcus pneumoniae [2]) [µg/mL] | MIC (Staphylococcus aureus [3]) [µg/mL] | MIC (Staphylococcus aureus [4]) [µg/mL] | MIC (Streptococcus pneumoniae [5]) [µg/mL] | ED50 (Staphylococcus aureus [6]) [mg/kg] | MIC (Staphylococcus aureus [7]) [µg/mL] | ED50 (Staphylococcus aureus [8]) [mg/kg] | ED50 (Staphylococcus aureus [9]) [mg/kg] | ED50 (Staphylococcus aureus [10]) [mg/kg] | ED50 (Staphylococcus aureus [11]) [mg/kg] | ED50 (Streptococcus pneumoniae [12]) [mg/kg] | ED50 (Streptococcus pneumoniae [13]) [mg/kg] | ED50 (Staphylococcus aureus [14]) [mg/kg] | ED50 (Streptococcus pneumoniae [15]) [mg/kg]
1 | CC1(C)S[C@@H]2[C@H](NC(=O)[C@H](N)c3ccc(O)cc3)C(=O)N2[C@H]1C(=O)O [AMOXICILLIN] | 4 (≈ 10.9 µM) | 0.03 (≈ 0.0821 µM) | 0.5 (≈ 1.37 µM) | 1 (≈ 2.74 µM) | 0.03 (≈ 0.0821 µM) | > 50 | 128 (≈ 350 µM) |  |  |  |  |  |  |  | 
2 | CN[C@H](CC(C)C)C(=O)N[C@H]1C(=O)N[C@@H](CC(N)=O)C(=O)N[C@H]2C(=O)N[C@H]3C(=O)N[C@H](C(=O)N[C@H](C(=O)O)c4cc(O)cc(O)c4-c4cc3ccc4O)[C@H](O)c3ccc(c(Cl)c3)Oc3cc2cc(c3O[C@@H]2O[C@H](CO)[C@@H](O)[C@H](O)[C@H]2O[C@H]2C[C@](C)(N)[C@H](O)[C@H](C)O2)Oc2ccc(cc2Cl)[C@H]1O [VANCOMYCIN] | ≤ 0.125 | 0.5 (≈ 0.345 µM) |  |  | 0.5 (≈ 0.345 µM) |  |  | 2.5 | 2.8 | 1.5 |  |  |  |  | 
3 | CC[C@H]1OC(=O)[C@H](C)[C@@H](O[C@H]2C[C@@](C)(OC)[C@@H](O)[C@H](C)O2)[C@H](C)[C@@H](O[C@@H]2O[C@H](C)C[C@H](N(C)C)[C@H]2O)[C@](C)(OC)C[C@@H](C)C(=O)[C@H](C)[C@@H](O)[C@]1(C)O [CLARITHROMYCIN] | 32 (≈ 42.8 µM) | 0.03 (≈ 0.0401 µM) | 1 (≈ 1.34 µM) | 0.5 (≈ 0.668 µM) | 0.015 (≈ 0.0201 µM) |  | > 64 |  |  | 1.2 | 8.7 | > 60 | 2.1 | 7.7 | 
4 | COc1c(N2C[C@@H]3CCCN[C@@H]3C2)c(F)cc2c(=O)c(C(=O)O)cn(C3CC3)c12 [MOXIFLOXACIN] | ≤ 0.06 | 0.5 (≈ 1.25 µM) | 0.06 (≈ 0.149 µM) | ≤ 0.03 | 0.5 (≈ 1.25 µM) |  | 1 (≈ 2.49 µM) |  |  |  |  |  |  |  | 14.3

— ChEMBL document CHEMBL1671663, “In vivo characterization of the peptide deformylase inhibitor LBM415 in murine infection models” (Antimicrob Agents Chemother, 2009)
